In article PMC6434473 (Cell Transplantation, 2018):
Entries after “also recorded” stand apart in the source; their conditions may differ.

Assays:
[1] = system: CXCR7; assay: SDF-1α-induced phosphorylation of Akt and Erk in CXCR7-transfected CHO cells; type: cell-based, human; details: Western blotting; for effect on SDF-1α-induced Akt phosphorylation: peptides with SDF-1α
In short: (§1)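 CHO cells were stably transfected with pcDNA3-hCXCR4 or pcDNA3-hCXCR7, selected in G418 (1.2 mg/mL) and single-cell cloned; the CXCR4 line was also FACS-sorted. After SDF-1α exposure, cells were lysed 30 min on ice (Tris/NaCl/EGTA/deoxycholate/Triton/SDS, pH 7.2, plus phosphatase/protease inhibitors). Blots: BCA-matched protein, 8% SDS-PAGE, nitrocellulose, primary antibodies overnight at 4°C, HRP secondary 1 h at room temperature, chemiluminescent detection.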

[2] = system: CXCR4; details: HEK293 cells that stably expressed CXCR4; cited from earlier work
[3] = system: human CXCR4; assay: SDF-1α-induced phosphorylation of Akt and Erk in CXCR4-transfected CHO cells; type: cell-based; details: SDF-1α 12.5 nM
In short: as §1

[4] = system: C3H/HeJ mice; assay: Mobilization of hematopoietic progenitor cells to the blood; type: in vivo, mouse; details: subcutaneous, 1 h; for mobilization of BFU-E from the bone marrow to the blood / mobilization of CFU-GEMM from the bone marrow to the blood / mobilization of CFU-GM from the bone marrow to the blood: 7-day culture in MethoCult GF M3434; for mobilization of HPCs from the bone marrow to the peripheral blood: vs vehicle control (P < 0.01), monovalent peptide 37.5 and 150 mg/kg, bivalent peptide 57.5 and 230 mg/kg, mean of at least three independent experiments
In short: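 C3H/HeJ mice received vehicle or peptide subcutaneously. After 1 h, peripheral blood was drawn into heparin-treated tubes and red cells were lysed with ammonium chloride. Cells were grown in MethoCult GF M3434 for 7 days in humidified 5% CO2. CFU-GM, BFU-E and CFU-GEMM colonies were counted.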

[5] = system: CXCR4-dependent HIV-1 strains; details: cited from earlier work
[6] = system: HSCs; details: clinical studies; cited from earlier work
[7] = system: wild-type CHO cells; assay: SDF-1α-induced phosphorylation of Akt in wild-type CHO cells; type: cell-based, Chinese hamster; details: SDF-1α 12.5 nM, Western blotting
In short: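 Untransfected CHO cells were treated with SDF-1α (12.5 nM), then lysed 30 min on ice in pH 7.2 Tris/NaCl/EGTA/deoxycholate/Triton/SDS buffer with phosphatase/protease inhibitors. Lysates were cleared at 17,000 g, 15 min, 4°C. BCA-matched protein ran on 8% SDS-PAGE onto nitrocellulose, blocked with milk or BSA in TBST. Probing: primary overnight at 4°C, HRP secondary 1 h at room temperature, chemiluminescence.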

[8] = system: CXCR7; details: cited from earlier work
[9] = SDF-1α 12.5 nM, 5, 15, 30, 45, 60 minutes

| Compound | effect on SDF-1α-induced Akt phosphorylation [1] | mobilization of BFU-E from the bone marrow to the blood [4] | mobilization of CFU-GEMM from the bone marrow to the blood [4] | mobilization of CFU-GM from the bone marrow to the blood [4] | mobilization of HPCs from the bone marrow to the peripheral blood [4] | anti-HIV entry activity [5] | further results |
| --- | --- | --- | --- | --- | --- | --- | --- |
| LGASWHRPDKCCLGYQKRPLPK [HC4319] | little inhibitory effects; also recorded: little or no effect | strongly induced rapid mobilization | strongly induced rapid mobilization | strongly induced rapid mobilization | strong mobilization of HPCs | – | CXCR4 binding potency compared with the monomeric counterparts DV1 and DV3 [2]: much more potent; inhibitory effect on phosphorylation of Akt compared with DV1 ([3]; 30 μM, bivalent vs monovalent): more potent inhibitory effect; inhibitory effect on phosphorylation of Erk compared with DV1 ([3]; 30 μM, bivalent vs monovalent): more potent inhibitory effect |
| LGASWHRPDKCCLGYQKRPLP [DV1] | slight effect; also recorded: little or no effect | strongly induced rapid mobilization | strongly induced rapid mobilization | strongly induced rapid mobilization | strong mobilization of HPCs | anti-HIV entry activity | effect on SDF-1α-induced Akt phosphorylation ([1]; listed as DV-1): little inhibitory effects |
| c1cc(CN2CCCNCCNCCCNCC2)ccc1CN1CCCNCCNCCCNCC1 [AMD3100] | – | – | – | – | – | – | mobilization of HSCs to the peripheral blood [6]: rapid mobilization of HSCs to the peripheral blood |
| LGASWHRPDK [DV3] | – | – | – | – | – | anti-HIV entry activity | – |
| SDF-1α: specific ligand of CXCR4 | – | – | – | – | – | – | induction of Akt phosphorylation [1, 9]: only Akt phosphorylation was observed consistently from 5 to 60 minutes; also recorded: only weak phosphorylation of Akt; induction of Erk phosphorylation [1, 9]: no phosphorylation changes were observed for Erk; induction of Akt phosphorylation [7]: no changes in Akt phosphorylation; affinity for CXCR7 compared with CXCR4 [8]: higher; induction of phosphorylation of Akt ([3]; Western blotting): induced the phosphorylation of Akt and Erk significantly; induction of phosphorylation of Erk ([3]; Western blotting): induced the phosphorylation of Akt and Erk significantly |
| LGASWHRPDKCCLGYQKRPLPQVL LSSWYPTSQLCSKPGVIFLTKRGRQ VCADKSKDWVKKLMQQLPVTAR [vMIP-II] | – | – | – | – | – | – | inhibition of HIV-1 entry ([5]; vMIP-II binding to CXCR4 or CCR5): inhibitory effect on HIV-1 entry |
